Screening data deposited in PubChem BioAssay by Sanford-Burnham Center for Chemical Genomics.
STEP block: STEP (human) phosphatase inhibition. P54829. recombinant STEP, OMFP fluorogenic substrate, fluorescence. inhibition, % at 20 µM. 360,000 compounds, 0.25% hits;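 active = inhibition at 20 µM, scaled per plate between control wells, above about 37%, limit read from the data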;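 also: 0% = DMSO with enzyme and substrate and 100% = substrate only without enzyme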
Target sequence (P54829 whole entry, looked up): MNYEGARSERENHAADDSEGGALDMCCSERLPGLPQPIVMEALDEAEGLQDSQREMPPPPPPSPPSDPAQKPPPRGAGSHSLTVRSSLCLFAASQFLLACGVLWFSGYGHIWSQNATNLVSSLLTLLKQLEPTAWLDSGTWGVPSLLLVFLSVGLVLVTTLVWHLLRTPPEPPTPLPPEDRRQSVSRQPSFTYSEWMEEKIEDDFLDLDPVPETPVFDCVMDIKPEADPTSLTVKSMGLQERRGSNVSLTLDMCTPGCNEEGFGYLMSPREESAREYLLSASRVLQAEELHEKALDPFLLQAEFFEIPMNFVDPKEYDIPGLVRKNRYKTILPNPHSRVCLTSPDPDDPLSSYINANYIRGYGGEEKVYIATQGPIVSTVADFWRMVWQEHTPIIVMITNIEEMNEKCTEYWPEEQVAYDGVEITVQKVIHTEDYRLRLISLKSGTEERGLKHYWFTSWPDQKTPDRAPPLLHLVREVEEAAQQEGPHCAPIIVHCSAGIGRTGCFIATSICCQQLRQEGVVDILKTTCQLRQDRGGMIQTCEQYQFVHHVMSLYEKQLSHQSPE
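Material: STEP (striatal-enriched tyrosine phosphatase) enzyme, cell-free; Compound dosing: 20 µM single dose in 1% DMSO; Technique: fluorescence read at 480 nm ex / 540 nm em; Times: reaction 20 min, ambient temperature; Medium: 50 mM Bis-Tris pH 6.0 with 2.5 mM DTT and 0.005% Tween 20; Also added: OMFP at 25 µM.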
DNMT1 block: inhibitors of human DNMT1 | P26358 | 360,000 compounds, 0.83% hits | DNMT1 molecular beacon, Hinp1I cleavage, fluorescence | inhibition (reported as % activation of signal), % at 10 µM; in the data active = inhibition above about 50%
Rpn11 inh: inhibitors of human proteasome Rpn11; AID 588493; inhibition, % at 20 µM; human 26S proteasome, Ub4-pepOG fluorescence polarization; 20S core pre-blocked with epoxomicin; 360,000 compounds, 0.59% hits; O00487;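 active = inhibition at 20 µM, scaled to each plate's controls, above about 33%, limit read from the data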
LMPTP block: blocks human LMPTP phosphatase. P24666. recombinant LMPTP-A, OMFP fluorogenic substrate, fluorescence intensity. inhibition, % at 20 µM. 360,000 compounds, 0.22% hits;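 active = compounds that cut the enzyme signal by at least half of the control window in the single-dose screen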;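 also: plate controls were DMSO wells with enzyme plus substrate for no effect and substrate without enzyme for full effect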
Target sequence (P24666 whole entry, looked up): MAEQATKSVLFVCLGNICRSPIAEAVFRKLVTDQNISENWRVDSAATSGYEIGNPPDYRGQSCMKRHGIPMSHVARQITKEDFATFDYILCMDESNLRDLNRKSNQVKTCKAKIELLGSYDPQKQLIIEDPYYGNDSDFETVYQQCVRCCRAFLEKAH
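Test system: LMPTP-A phosphatase enzyme. Amount: LMPTP-A at 0.625 nM final in the reaction. Reagent: OMFP substrate, 400 µM final. Times: 50 min at room temperature. Signal: endpoint fluorescence intensity from OMFP dephosphorylation. Read-out basis: % inhibition. Benchmarks: no-enzyme and uninhibited controls.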
Scp1 inh: Scp-1 (human) phosphatase inhibition | Q9GZU7 | Recombinant Scp1, phosphopeptide, malachite green phosphate absorbance | inhibition, % at 20 µM | 340,000 compounds, 0.88% hits | AID 493091;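 active = inhibition above about 50% at 20 µM, limit read from the data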;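 also: plate controls were DMSO wells with enzyme for no effect and wells lacking enzyme for full effect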
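Assay system: SCP-1 catalytic fragment, aa 76-261 | Buffer or medium: Tris acetate buffer pH 5.5 with MgCl2 and Tween-20 | Compound: One concentration, 20 µM, with 1.0% DMSO | Also added: Phospho 17-mer peptide substrate | Signal: Absorbance at 630 nm | Incubation: 45 min enzyme reaction at room temperature | Measure: % inhibition of SCP-1 phosphate liberation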
SUMO1 PPI mod: SUMO1-SIM interaction modulation; P63165; SUMO1 binding to a labelled peptide, TR-FRET, 1 h; inhibition, % at 20 µM; 360,000 compounds, 0.33% hits; AID 602429; in the data active = inhibition above about 37%
Scp-1 conf: confirmation of human Scp-1 phosphatase inhibitors | shares compounds with Scp1 inh | recombinant SCP-1 catalytic domain, phosphate release, malachite green absorbance | inhibition, % at 20 µM | 2,500 compounds, 61% hits | AID 540281;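 also: plate controls were DMSO with enzyme for no effect and buffer wells lacking enzyme for full effect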
Scp-1 MG ctr: colorimetric interference in Scp-1 counter-screen | shares compounds with Scp1 inh | Colorimetric interference counterscreen, malachite green absorbance 630 nm | apparent inhibition (interference), % at 20 µM | 2,500 tested, under 10 active | AID 540313;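 also: compounds added after enzyme reaction finished so only phosphate colour detection is probed; plate controls were DMSO wells with completed Scp-1 reaction for no effect and substrate wells lacking enzyme for full effect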
Scp-1 Tm shift: binds human Scp-1, shifting its melting temperature | shares compounds with Scp1 inh | 1,500 compounds, 25% hits | AID 540329 | thermal shift relative to vanadate control, % at 40 µM | Recombinant SCP1, Sypro Orange thermal shift Tm;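 active = substances whose mean melting-temperature shift, as a percentage of the reference inhibitor's shift, reaches about 5.3%, limit read from the data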;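 also: 0% = Tm of DMSO wells and 100% = Tm with sodium orthovanadate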
* hit, by the source's call; . = no result given. In the library only some 2.3% were active in any assay of this set; here they are far more common.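 The calls were made as follows, unless noted: active = inhibition of at least 30% at 20 µM; inactive = the rest.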

SMILES	STEP block	DNMT1 block	Rpn11 inh	LMPTP block	Scp1 inh	SUMO1 PPI mod	Scp-1 conf	Scp-1 MG ctr	others
CCC1CCCCN1S(=O)(=O)c1ccc2[nH]c(=O)ccc2c1 (configuration not stated)	1.3	10.6	2.1	12.1	58.0*	1.8	49.2*	-0.5	Scp-1 Tm shift=3.4
COc1ccc(NC(=O)CCCNC(=O)Cn2cnc3sc4c(c3c2=O)CCCC4)c(OC)c1	-1.5	-1.8	3.6	0.7	0.1	0.3	.	.
CCn1nnc(NC(=O)COc2ccc([N+](=O)[O-])cc2)n1	-1.8	-1.1	-1.8	-2.1	-12.6	-16.5	.	.
CCCCNC(=O)C(=O)Nc1cc2c3c(c1)CCC(=O)N3CCC2	0.8	-0.9	-2.9	-0.6	-8.8	-0.5	.	.
O=C(CSc1nc2sc3c(c2c(=O)n1-c1ccccc1)CCCC3)N/N=C/c1ccc(C(=O)O)cc1	2.2	-3.4	6.3	1.2	50.7*	-3.7	38.5*	-12.9	Scp-1 Tm shift=-12.5
COC(=O)N1C(=O)[C@@](c2ccccc2)(C2CCCCC2)N1C(=O)OC	3.7	2.8	-5.4	-1.8	-5.6	2.1	.	.
CC1CCC(NC(=O)CN2C(=O)NC(C)(C)C2=O)CC1 (configuration not stated)	-2.5	0.9	2.4	-1.6	-0.4	-1.3	.	.
CC(Sc1nnc(C2CC2)n1C1CC1)C(=O)Nc1ccccc1C#N (configuration not stated)	-0.1	2.0	-2.5	-1.2	-2.7	0.3	.	.
O=C(N/N=C/c1cccnc1)/C(=C\c1cccs1)NC(=O)c1ccccc1	0.1	1.6	-1.2	-1.5	-6.7	-11.9	.	.
O=C(O)C(Cc1cn[nH]n1)=NO	1.5	0.9	-3.5	-1.0	57.4*	-4.9	-12.2	-10.9
Cc1cc(=O)oc2cc(NC(=S)NNC(=O)c3c(Cl)cnn3C)ccc12	12.6	-7.3	6.1	3.1	70.5*	16.6	67.3*	-6.5	Scp-1 Tm shift=-0.9
COC(=O)[C@H](CC(C)C)N1Cc2cc(OC)cc(OC)c2-c2ccccc2S1(=O)=O	0.4	2.4	3.7	0.0	98.2*	13.9	50.1*	-25.8	Scp-1 Tm shift=-3.8
Cn1c(NC(=O)CCc2ccccc2)cc(=O)n(C)c1=O	-0.8	4.6	6.4	-0.5	6.6	6.6	-20.9	-15.6
Cc1ccccc1C(=O)OCC(=O)NCc1ccco1	-1.0	9.2	-3.6	0.0	53.4*	1.0	18.0	-9.0
O=[N+]([O-])c1ccc(COc2ccc(CNc3ccccc3)cc2)cc1	3.5	0.4	-29.0	0.7	0.2	-1.3	.	.
Cc1ccc(NC(=O)c2ccc(OCc3c(C)noc3C)cc2)cc1C	5.4	-2.1	3.0	2.3	-10.2	1.9	.	.
CC1CCN(C(=O)C(=O)Nc2sc3c(c2C(N)=O)CC(C)(C)OC3)CC1	-0.5	0.2	-9.5	-0.3	-11.0	-2.3	.	.
CSc1ccc(CN2CCC(n3nccc3NC(=O)C3CCOC3)CC2)cc1 (configuration not stated)	-4.4	0.1	7.3	0.0	-7.3	2.5	.	.
O=C(O)c1ccc(-n2ncc3c2/C(=C\c2cccc([N+](=O)[O-])c2)CC3)cc1	5.4	1.4	-1.9	19.1	64.5*	9.0	63.5*	-13.9	Scp-1 Tm shift=2.9
O=C(O)c1ccc(-n2c(=O)c3ccccc3c3ccccc3c2=O)cc1	0.6	4.7	-0.6	-0.2	-8.4	2.2	.	.
Nc1ncnc2c1ncn2[C@@H]1O[C@H](C(=O)N(CCC2=CCCCC2)CC2CC2)[C@@H](O)[C@H]1O	1.3	7.2	-4.5	-0.9	.	-3.4	.	.
Cc1cc(=O)[nH]c(SCC(=O)Nc2ccc(S(N)(=O)=O)cc2)n1	1.6	26.9	-1.9	0.5	51.5*	9.0	47.5*	-18.6	Scp-1 Tm shift=3.7
Cc1ccc(S(=O)(=O)N(C)/N=C2/C(=O)N(CC(=O)O)c3ccccc32)cc1	3.3	-0.3	6.7	0.1	9.2	-15.9	.	.
C=CC[N+](C)(C)CCCNC(=O)/C=N/O	0.0	-23.5	4.8	-9.3	55.5*	-6.8	-6.8	-9.0
O=C(c1ccc(Cl)cc1)n1c(NCc2ccccc2)n[nH]c1=S	0.5	4.2	-8.1	3.2	-8.9	-2.8	.	.
SMILES	STEP block	DNMT1 block	Rpn11 inh	LMPTP block	Scp1 inh	SUMO1 PPI mod	Scp-1 conf	Scp-1 MG ctr	others
O=C(O)c1ccc(-n2cc(-c3cc4ccccc4oc3=O)[nH]c2=S)cc1	9.6	-1.6	-0.7	3.3	84.1*	-3.1	61.1*	-10.9	Scp-1 Tm shift=1.3
COc1ccc(CN(C)C(=O)c2cccc(C(=O)N(C)Cc3ccc(OC)cc3)c2)cc1	-0.3	1.4	-7.3	0.1	-7.0	-1.3	.	.
Cc1ccc(N(Cc2ccccc2)C(=O)c2cc(S(=O)(=O)N3CCOCC3)ccc2Cl)cc1	1.4	-7.9	18.0	2.0	-6.9	3.3	.	.
COC(=O)c1cc(S(=O)(=O)N2CCCC2=O)c(Cl)cc1Cl	0.6	0.4	1.9	1.2	-4.7	10.7	.	.
Cn1cc(C(=O)C(=O)NC2CCCCC2)c2ccccc21	1.6	-0.4	-6.0	-1.6	1.1	-2.3	.	.
O=C(NCCCN1CCCC1=O)Nc1ccccc1F	-1.3	0.2	-1.6	-1.2	-3.6	-2.7	-5.6	-4.3
c1ccc(-c2nn3c(-c4ccco4)nnc3s2)nc1	6.4	-0.1	-4.3	1.0	4.5	17.4	.	.
O=C(Nc1ccc2c(c1)C(=O)NC2=O)c1ccc(Cl)s1	22.0	3.2	24.2	5.2	85.3*	-7.4	-1.6	-15.3
C[C@H]1COC2=C1C(=O)C(=O)c1c2ccc2c1CCCC2(C)C	6.3	27.6	-9.0	33.8	6.8	32.1	.	.
CN(CC(=O)Nc1sccc1C(N)=O)S(=O)(=O)c1ccc(Cl)cc1	3.0	-5.0	13.0	1.7	-7.7	2.8	.	.
O=[N+]([O-])c1ccc(/C=N/Nc2ncc(-c3ccccc3)cn2)cc1	22.1	29.7	3.2	22.6	67.5*	-6.4	28.1	-7.6
